High-throughput results (PubChem BioAssay)
An excerpt weighted towards active compounds, which were near 2.3% of everything screened.
MsrA act – bovine MsrA enzyme activators, primary screen, biochemical, absorbance, HTS; purified bovine MsrA, absorbance read-out; Methionine sulfoxide reductase A (Bos taurus); 0.3% of 360,000 active; AID 602163, 2012; activation, % at 10.6 µM; in the data active means activation above about 7.5%
MC4R antagonist – MC4R antagonists of cAMP signaling, primary screen, cell-based, TR-FRET, antagonist arm of biased-ligand search; Melanocortin receptor 4 (Homo sapiens), P32245; MC4R-expressing cells, MTII-stimulated cAMP, LANCE TR-FRET; inhibition, % at 6.5 µM; 0.48% of 360,000 active; AID 540295, 2011;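 active means inhibition above its plate's cutoff, the mean of tested wells on that plate plus 3 SD, cut at about 29% in these data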
Target sequence (P32245 whole entry, looked up): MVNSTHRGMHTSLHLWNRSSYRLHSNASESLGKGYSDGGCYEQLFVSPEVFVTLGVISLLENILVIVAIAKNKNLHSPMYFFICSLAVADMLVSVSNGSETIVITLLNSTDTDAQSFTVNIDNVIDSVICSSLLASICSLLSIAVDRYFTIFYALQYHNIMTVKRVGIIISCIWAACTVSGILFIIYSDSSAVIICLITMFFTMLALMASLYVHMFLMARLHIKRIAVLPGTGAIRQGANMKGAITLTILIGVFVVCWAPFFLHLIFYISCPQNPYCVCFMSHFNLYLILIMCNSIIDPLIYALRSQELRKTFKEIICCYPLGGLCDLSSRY
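system = U2OS cells with stable human MC4R expression | also added = Melanotan II challenge after compound preincubation | dosing = one concentration, 6.5 µM nominal | incubation = compound 30 min, challenge 1 h, detection 1 h | measured by = TR-FRET with Eu-cAMP and labeled anti-cAMP, 671 nm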
MC4R ag barr – MC4R agonists recruiting beta-arrestin, primary screen, cell-based, luminescence, agonist arm of biased-ligand search | U2OS MC4R beta-arrestin complementation; percent of melanotan II response, DMSO zero | 0.98% of 360,000 active | activation, % at 8.9 µM;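 active means activation above a per-plate cutoff, the mean activation of sample wells on that plate plus 3 SD, cut at about 8% in these data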
MsrA inhibitor – bovine MsrA enzyme inhibitors, primary screen, biochemical, absorbance, HTS | purified bovine MsrA, absorbance read-out | inhibition, % at 15.5 µM | 0.75% of 360,000 active | AID 651718, 2012; in the data active means inhibition above about 4.5%
Hits are given with their value; - = inactive; . = not tested or not shown.

SMILES | MsrA act | MC4R antagonist | MC4R ag barr | MsrA inhibitor
CCC(=NCCc1c(C)[nH]c2ccc(C)cc12)C1=C(O)CC(c2ccccc2)CC1=O (stereo not drawn) | - | - | - | -
O=C1c2cccc3c([N+](=O)[O-])ccc(c23)C(=O)N1Cc1cccnc1 | - | - | - | 7.9
Cc1ccc(OCC(=O)N/N=C/c2cn[nH]c2-c2ccc(Cl)c(Cl)c2)cc1 | - | - | 8.7 | -
Nc1cc(=O)[nH]c(SCc2ccc(Cl)cc2)n1 | - | - | - | -
O=C1c2[nH]nc(-c3ccccc3O)c2C(c2ccccc2)N1Cc1ccco1 (stereo not drawn) | - | - | 9.2 | -
COc1ccc(CN2CCC(CO)(Cc3ccccc3C(F)(F)F)CC2)c(F)c1 | - | - | - | -
C/C(=N/Nc1ccc(C(=O)O)cc1)c1ccc(O)c(O)c1O | - | - | - | 4.6
CN(N=Nc1nc[nH]c1C(N)=O)C1CCCCC1 | - | . | . | 4.6
COc1ccc(N2C(=S)N=C(Nc3ccccc3)C23CCCCC3)cc1 | - | - | 14 | -
O=C(CSc1nc2ccccc2c(=O)n1-c1ccccc1)N/N=C/C=C/c1ccccc1[N+](=O)[O-] | - | - | - | -
CCOC(=O)/C(C#N)=C/Nc1ccccc1NS(=O)(=O)c1ccc2c(c1)OCCO2 | - | - | - | -
Cc1c(CCOC(=O)C23CC4CC(CC(C)(C4)C2)C3)sc[n+]1CC(=O)c1ccccc1 | - | - | 9.3 | -
CCN(C1CCCCC1)S(=O)(=O)c1ccc(-n2cnnn2)c(C)c1 | - | - | - | -
Cc1cc(S(=O)(=O)Nc2c(NC3CCCCC3)c3ccccc3oc2=O)ccc1F | - | - | 8.4 | -
COc1ccc(-n2sc3ccc(F)cc3c2=O)cc1 | 12 | - | - | -
CCOc1ccc([C@@H]2CC=C(C(=O)O)[C@H](c3ccc(Cl)cc3)N2S(=O)(=O)c2ccc(C)cc2)cc1 | - | - | - | -
CCOC(=O)CCc1c(C)c2ccc(OCc3ccc([N+](=O)[O-])cc3)cc2oc1=O | - | - | 13 | -
CN(C)CCN(C(=O)c1ccc(S(=O)(=O)N2CCCC2)cc1)c1nc2ccc(Br)cc2s1 | - | - | - | -
Cc1ccc2[nH]c(=O)c(CN(Cc3cccs3)Cc3nnnn3Cc3ccccc3)cc2c1 | - | - | - | -
CCOc1ccc(NC(=O)NCCCCc2ccccc2)cc1 | - | - | 9.0 | -
CC(Nc1cc(N2CCCC2)ccc1[N+](=O)[O-])c1ccccc1 (stereo not drawn) | - | - | - | -
COc1ccc2sc(-c3ccccc3OC)c(C#Cc3cncn3C)c2c1 | - | - | 8.6 | -
Cc1ccc(N2CC(C(=O)N/N=C/c3sccc3C)CC2=O)cc1 (stereo not drawn) | - | - | - | 4.6
CCCOc1ccc(N2C(=O)CC(NCc3ccc(S(N)(=O)=O)cc3)C2=O)cc1 (stereo not drawn) | - | - | - | -
COc1ccc(CCNC(=O)CN(c2ccc(OC)cc2)S(C)(=O)=O)cc1 | - | - | - | -
SMILES | MsrA act | MC4R antagonist | MC4R ag barr | MsrA inhibitor
O=C(Nc1ccc(C(=O)O)cc1)Nc1cccc([N+](=O)[O-])c1 | - | - | - | -
Cc1ccccc1OCc1nnc(SCC(=O)Nc2ccc3nc(SCC(=O)NC(C)(C)C)sc3c2)n1C | - | - | 11 | -
CN(C)CCCN(C(=O)c1ccc2c(c1)CCCC2)c1nc2ccc(Cl)cc2s1 | - | - | 9.1 | -
Cc1cc(C)cc(OCC(=O)Nc2nc(-c3cccnc3)cs2)c1 | - | - | 9.2 | -
O=C(Cn1cc([N+](=O)[O-])cn1)NCc1ccco1 | - | - | - | -
CCC(=O)Nc1cccc(C(=O)/C=C/c2ccc(F)cc2)c1 | - | - | - | -
CC1CN=C(Nc2cccc(S(=O)(=O)N(C)C)c2)S1 (stereo not drawn) | - | - | - | -
Cc1cc(Cl)ccc1OC(C)C(=O)NCCCCc1ccccc1 (stereo not drawn) | - | - | 9.0 | -
CCOC(=O)Cn1c(=NC(=O)c2cccs2)sc2cc(C(=O)OC)ccc21 | - | - | - | -
Cc1cc(SCC(=O)c2cccs2)nc2c(C)cccc12 | - | - | - | -
O=C(NCc1nnnn1-c1ccc(F)cc1)C1CC(=O)N(c2ccc(F)cc2)C1 (stereo not drawn) | - | - | - | -
CCCCCCCCCCCCCCCC[N+](C)(C)CCN(Cc1ccc(OC)cc1)c1ncccn1 | - | 43 | 12 | .
Cc1cccc(NC(=O)CCCc2ccccc2)c1C | - | - | - | -
COc1ccc(/C=C\c2nc(=O)c3ccccc3o2)cc1 | - | - | - | 4.7
O=C(/C=C/c1ccco1)NC(=S)NNC(=O)c1ccco1 | - | - | - | 6.6
